Test results as given in ChEMBL document CHEMBL4043285 (J Med Chem, 2018).
pIC50: −log10 of the molar value. Active and inactive are the calls of the source. No cut-off for these calls is given here.

Tests used:
[1] = tested on: Aurk (Aurora kinase); test: Inhibition of Aurk in mouse L929sA cells transfected with human Fas assessed as increase in nuclear area at 3 uM after 24 hrs in presence of TNF by Hoechst 33342 staining-based microscopic assay relative to control; assay type: cell-based
[2] = tested on: Mus musculus; test: Protection against TNF-induced hypothermia in TNF-induced SIRS C57BL/6J mouse model at 50 mg/kg administered via oral gavage treated 1.5 hrs prior to TNF challenge by thermometric analysis; assay type: functional, organism-based
How it was run: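 Mice were dosed orally by gavage at 50 mg/kg, 1.5 h before challenge with murine TNF (mTNF).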

[3] = target: Aurora kinase B (Homo sapiens, UniProt Q96GD4); test: Inhibition of human recombinant AurKB after 4 hrs by ADP-Glo assay
[4] = target: T1, Receptor-interacting serine/threonine-protein kinase 1 (Homo sapiens, UniProt Q13546); test: Inhibition of human recombinant RIPK1 after 4 hrs by ADP-Glo assay
T1 sequence (Q13546 whole entry): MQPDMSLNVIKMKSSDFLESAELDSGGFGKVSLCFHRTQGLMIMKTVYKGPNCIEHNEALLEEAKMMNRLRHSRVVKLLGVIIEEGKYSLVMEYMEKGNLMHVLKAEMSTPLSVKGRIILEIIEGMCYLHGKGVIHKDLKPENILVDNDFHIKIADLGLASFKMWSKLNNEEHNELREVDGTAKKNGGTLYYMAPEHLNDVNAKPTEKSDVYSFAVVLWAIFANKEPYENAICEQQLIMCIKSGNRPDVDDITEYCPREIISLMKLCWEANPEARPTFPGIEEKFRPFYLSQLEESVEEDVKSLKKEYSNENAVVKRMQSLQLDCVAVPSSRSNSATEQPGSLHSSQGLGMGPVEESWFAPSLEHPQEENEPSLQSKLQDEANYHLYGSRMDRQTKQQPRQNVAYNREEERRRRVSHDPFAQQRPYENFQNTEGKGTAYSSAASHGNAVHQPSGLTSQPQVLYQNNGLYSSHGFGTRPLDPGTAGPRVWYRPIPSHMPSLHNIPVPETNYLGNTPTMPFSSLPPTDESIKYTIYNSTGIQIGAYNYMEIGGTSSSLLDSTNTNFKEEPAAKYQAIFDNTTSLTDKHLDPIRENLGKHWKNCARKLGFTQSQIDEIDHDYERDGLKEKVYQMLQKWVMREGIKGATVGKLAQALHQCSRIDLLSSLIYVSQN

[5] = target: T2, Aurora kinase A (Homo sapiens, UniProt O14965); test: Inhibition of human recombinant AurKA after 4 hrs by ADP-Glo assay
T2 sequence (O14965 whole entry): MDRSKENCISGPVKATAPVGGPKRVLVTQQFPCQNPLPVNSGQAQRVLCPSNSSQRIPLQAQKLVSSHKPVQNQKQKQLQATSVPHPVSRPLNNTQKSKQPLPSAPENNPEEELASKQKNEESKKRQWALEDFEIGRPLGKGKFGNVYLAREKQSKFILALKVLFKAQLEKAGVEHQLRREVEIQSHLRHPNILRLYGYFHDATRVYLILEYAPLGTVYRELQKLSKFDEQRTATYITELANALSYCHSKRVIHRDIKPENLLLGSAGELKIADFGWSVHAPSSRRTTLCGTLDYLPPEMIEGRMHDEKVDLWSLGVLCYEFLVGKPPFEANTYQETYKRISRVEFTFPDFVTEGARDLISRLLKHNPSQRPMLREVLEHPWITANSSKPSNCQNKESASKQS

[6] = Inhibition of Aurk mouse L929sA cells transfected with human Fas assessed as increase in nuclear area after 24 hrs in presence of TNF by Hoechst 33342 staining-based microscopic assay
How it was run: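 L929sAhFAS cells treated with compound; mean nuclear area is measured and fitted as a sigmoidal dose–response curve.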

[7] = Inhibition of Aurk mouse L929sA cells transfected with human Fas assessed as reduction in cell growth after 24 hrs in presence of TNF by Hoechst 33342 staining-based microscopic assay
How it was run: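 L929sAhFAS cells exposed to compound; total cell number is counted after 24 h. IC50 is fitted from a dose–response curve of cell growth.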

[8] = tested on: Aurk (Aurora kinase); test: Inhibition of Aurk in mouse L929sA cells transfected with human Fas assessed as reduction in cell growth at 3 uM after 24 hrs in presence of TNF by Hoechst 33342 staining-based microscopic assay relative to control
[9] = target: T3, Receptor-interacting serine/threonine-protein kinase 1 (Mus musculus) (UniProt Q60855); test: Inhibition of RIPK1 in mouse L929sA cells transfected with human Fas assessed as inhibition in TNF-induced necroptosis at 3 uM pretreated for 24 hrs followed by TNF and zVAD.fmk addition measured after 3 hrs by Hoechst 33342/propidium iodide staining-based assay relative to control; assay type: cell-based
T3 sequence (whole entry): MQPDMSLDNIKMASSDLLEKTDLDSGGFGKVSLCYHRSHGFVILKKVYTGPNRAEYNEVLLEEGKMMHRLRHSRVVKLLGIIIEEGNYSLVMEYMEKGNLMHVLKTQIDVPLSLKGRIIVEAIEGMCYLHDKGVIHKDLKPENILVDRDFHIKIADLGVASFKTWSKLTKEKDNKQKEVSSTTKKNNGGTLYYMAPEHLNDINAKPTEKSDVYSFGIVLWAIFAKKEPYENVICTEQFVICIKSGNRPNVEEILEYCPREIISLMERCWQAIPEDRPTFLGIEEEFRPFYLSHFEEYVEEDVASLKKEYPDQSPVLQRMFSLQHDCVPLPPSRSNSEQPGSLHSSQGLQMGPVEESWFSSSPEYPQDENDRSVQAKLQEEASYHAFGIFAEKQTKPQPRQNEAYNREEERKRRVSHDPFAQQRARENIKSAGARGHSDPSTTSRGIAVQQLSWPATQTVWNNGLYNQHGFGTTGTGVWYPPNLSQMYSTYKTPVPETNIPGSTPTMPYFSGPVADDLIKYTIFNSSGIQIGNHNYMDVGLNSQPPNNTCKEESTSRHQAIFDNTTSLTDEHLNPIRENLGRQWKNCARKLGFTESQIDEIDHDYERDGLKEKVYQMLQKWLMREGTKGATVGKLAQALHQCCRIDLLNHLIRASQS

[10] = target: T3, Receptor-interacting serine/threonine-protein kinase 1 (Mus musculus); test: Inhibition of RIPK1 in mouse L929sA cells transfected with human Fas assessed as inhibition in TNF-induced necroptosis at 3 uM pretreated for 0.5 hrs followed by TNF and zVAD.fmk addition measured after 3 hrs by Hoechst 33342/propidium iodide staining-based assay relative to control; assay type: cell-based

Chain of Aurora kinase B (Q96GD4 whole entry): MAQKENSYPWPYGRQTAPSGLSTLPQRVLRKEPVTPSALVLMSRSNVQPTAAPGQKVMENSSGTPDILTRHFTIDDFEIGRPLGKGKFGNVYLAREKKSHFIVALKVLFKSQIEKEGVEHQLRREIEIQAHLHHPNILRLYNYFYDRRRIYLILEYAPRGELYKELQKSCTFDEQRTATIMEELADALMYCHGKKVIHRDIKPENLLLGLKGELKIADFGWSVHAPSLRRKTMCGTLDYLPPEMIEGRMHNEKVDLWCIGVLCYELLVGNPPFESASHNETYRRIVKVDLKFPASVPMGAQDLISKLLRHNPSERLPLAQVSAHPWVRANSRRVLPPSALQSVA

inhibition at 24 h, 3 µM [1] [%]	pIC50 [3]	pIC50 [4]	pIC50 [5]	pIC50 [6]	Compound	Activity [2]	pIC50 [7]	inhibition at 24 h, 3 µM [8] [%]	inhibition [9] [%]	inhibition [10] [%]
< 50	5.87	6.75	6.53	< 5.52	Cc1cc(Nc2cc(N3CCN(C)CC3)nc(Nc3ccc(NC(=O)C4CC4)cc3)n2)n[nH]1	Active	< 5.52	< 50		
	6.64	5.61	6.68	6.40	Cc1cc(Nc2nc(Sc3ccc(NC(=O)C4CCCCC4)cc3)nc(N3CCN(C)CC3)n2)n[nH]1		6.48		< 50	< 50
< 50	6.07		6.37	< 5.52	Cc1cc(Nc2cc(N3CCOCC3)nc(Nc3ccc(NC(=O)C4CC4)cc3)n2)n[nH]1	Active	< 5.52	< 50		
< 50				< 5.52	Cc1cc(Nc2nc(Nc3ccc(NC(=O)C4CC4)cc3)nc(N3CCN(C)CC3)n2)n[nH]1		< 5.52	< 50	< 50	< 50
	< 5.52		< 5.52		CN1C(=O)NC(Cc2c[nH]c3c(Cl)cccc23)C1=O (configuration not stated)	Active				
< 50				< 5.52	Cc1[nH]nc(Nc2cc(N3CCN(C)CC3)nc(Sc3ccc(NC(=O)C4CCCCC4)cc3)n2)c1C		< 5.52	< 50	< 50	< 50
< 50				< 5.52	Cc1[nH]nc(Nc2cc(N3CCN(C)CC3)nc(Nc3ccc(NC(=O)C4CCCCC4)cc3)n2)c1C		< 5.52	< 50	< 50	< 50
< 50				< 5.52	Cc1[nH]nc(Nc2nc(Nc3ccc(NC(=O)C4CC4)cc3)nc(N3CCOCC3)n2)c1C		< 5.52	< 50	< 50	< 50
< 50				< 5.52	Cc1cc(Nc2nc(Sc3ccc(NC(=O)C4CC4)cc3)nc(N3CCCCC3)n2)n[nH]1		< 5.52	< 50	< 50	< 50
< 50				< 5.52	Cc1cc(Nc2nc(Nc3ccc(NC(=O)C4CCCCC4)cc3)nc(N3CCCCC3)n2)n[nH]1		< 5.52	< 50	< 50	< 50
< 50	6.02			< 5.52	Cc1cc(Nc2cc(N3CCCCC3)nc(Nc3ccc(NC(=O)C4CC4)cc3)n2)n[nH]1	inactive	< 5.52	< 50		
